# Tests used:
# [1] = Oral bioavailability in Sprague-Dawley rat at 10 mg/kg; assay type: ADME, organism-based; conditions: in vivo
# Method in brief: (§1)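 Single-dose plasma pharmacokinetics with at least 3 animals per study. Tmax comes from oral dosing, and clearance and Vss from the parenteral arm. In rat that arm was given intra-arterially; in mouse, dog and monkey it was intravenous. Bioavailability is absolute, comparing the oral and parenteral arms.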
# [2] = Crystalline aqueous solubility at pH 6.5; assay type: physicochemical; conditions: aqueous solution
# [3] = Oral bioavailability in cynomolgus monkey at 2 mg/kg, po; assay type: ADME, organism-based, Macaca fascicularis; conditions: in vivo; method in brief: as §1
# [4] = Oral bioavailability in dog at 2 mg/kg, po; assay type: ADME, organism-based, Canis lupus familiaris; conditions: in vivo; method in brief: as §1
# [5] = Half life in Sprague-Dawley rat at 5 mg/kg, ia; assay type: ADME, organism-based; parameters: dose 5 mg/kg, route intra-arterial; conditions: in vivo
# Method in brief: (§2)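 Single-dose pharmacokinetics in each species by oral and intravenous routes; the rat intravenous arm was given intra-arterially. n ≥ 3 per study. Mouse exposure is reported as AUC0-8h.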
# [6] = Plasma clearance in Sprague-Dawley rat at 5 mg/kg, ia; assay type: ADME, organism-based; parameters: dose 5 mg/kg, route intra-arterial; method in brief: as §1
# [7] = Oral bioavailability in BALB/c mouse at 12 mg/kg; assay type: ADME, organism-based; conditions: in vivo; method in brief: as §2
# Liver microsomes [8] = test: Metabolic stability in human liver microsomes assessed as glutathione conjugate at 30 uM in presence of glutathione; assay type: ADME, Microsome
# Method in brief: (§3)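 Liver microsomes (mouse, rat or human) were fortified with 5 mM glutathione and incubated with 30 μM compound, then screened for glutathione conjugates.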
# [9] = Half life in dog at 1 mg/kg, iv; assay type: ADME, organism-based, Canis lupus familiaris; parameters: dose 1 mg/kg, route intravenous; conditions: in vivo; method in brief: as §2
# [10] = Volume of distribution at steady state in Sprague-Dawley rat at 5 mg/kg, ia; assay type: ADME, organism-based; parameters: dose 5 mg/kg, route intra-arterial; conditions: in vivo, read-out: Vdss; method in brief: as §1
# [11] = AUC in Sprague-Dawley rat at 10 mg/kg, po; assay type: ADME, organism-based; parameters: dose 10 mg/kg, route oral; conditions: plasma
# Method in brief: (§4)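 Single-dose pharmacokinetic study with at least 3 animals per study; the ia route is intra-arterial administration.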
# [12] = Tmax in BALB/c mouse at 12 mg/kg, po; assay type: ADME, organism-based; parameters: dose 12 mg/kg, route oral; conditions: in vivo; method in brief: as §1
# [13] = Cmax in Sprague-Dawley rat at 10 mg/kg, po; assay type: ADME, organism-based; parameters: dose 10 mg/kg, route oral; conditions: in vivo; method in brief: as §2
# [14] = Metabolic stability in mouse liver microsomes assessed as glutathione conjugate at 30 uM in presence of glutathione; assay type: ADME, Microsome; method in brief: as §3
# Liver microsomes [15] = test: Metabolic stability in rat liver microsomes assessed as glutathione conjugate at 30 uM in presence of glutathione; assay type: ADME, Microsome; method in brief: as §3
# [16] = Plasma clearance in dog at 1 mg/kg, iv; assay type: ADME, organism-based, Canis lupus familiaris; parameters: dose 1 mg/kg, route intravenous; method in brief: as §1
# [17] = Half life in cynomolgus monkey at 1 mg/kg, iv; assay type: ADME, organism-based, Macaca fascicularis; parameters: dose 1 mg/kg, route intravenous; conditions: in vivo; method in brief: as §2
# [18] = AUC in cynomolgus monkey at 2 mg/kg, po; assay type: ADME, organism-based, Macaca fascicularis; parameters: dose 2 mg/kg, route oral; conditions: plasma; method in brief: as §4
# [19] = Tmax in Sprague-Dawley rat at 10 mg/kg, po; assay type: ADME, organism-based; parameters: dose 10 mg/kg, route oral; conditions: in vivo; method in brief: as §1
# [20] = Tmax in cynomolgus monkey at 2 mg/kg, po; assay type: ADME, organism-based, Macaca fascicularis; parameters: dose 2 mg/kg, route oral; conditions: in vivo; method in brief: as §1
# [21] = AUC (0 to 8 h) in BALB/c mouse at 12 mg/kg, po; conditions: plasma
# [22] = Plasma clearance in cynomolgus monkey at 1 mg/kg, iv; assay type: ADME, organism-based, Macaca fascicularis; parameters: dose 1 mg/kg, route intravenous; method in brief: as §1
# [23] = Volume of distribution at steady state in dog at 1 mg/kg, iv; assay type: ADME, organism-based, Canis lupus familiaris; parameters: dose 1 mg/kg, route intravenous; conditions: in vivo, read-out: Vdss; method in brief: as §1
# [24] = AUC in dog at 1 mg/kg, iv; assay type: ADME, organism-based, Canis lupus familiaris; parameters: dose 1 mg/kg, route intravenous; conditions: plasma; method in brief: as §4
# [25] = Cmax in BALB/c mouse at 12 mg/kg, po; assay type: ADME, organism-based; parameters: dose 12 mg/kg, route oral; conditions: in vivo; method in brief: as §2
# [26] = Half life in BALB/c mouse at 6 mg/kg, iv; assay type: ADME, organism-based; parameters: dose 6 mg/kg, route intravenous; conditions: in vivo; method in brief: as §2
# [27] = AUC (0 to 8 h) in BALB/c mouse at 6 mg/kg, iv; conditions: plasma
# [28] = Tmax in dog at 2 mg/kg, po; assay type: ADME, organism-based, Canis lupus familiaris; parameters: dose 2 mg/kg, route oral; conditions: in vivo; method in brief: as §1
# [29] = AUC in Sprague-Dawley rat at 5 mg/kg, ia; assay type: ADME, organism-based; parameters: dose 5 mg/kg, route intra-arterial; conditions: plasma; method in brief: as §4
# [30] = Cmax in cynomolgus monkey at 2 mg/kg, po; assay type: ADME, organism-based, Macaca fascicularis; parameters: dose 2 mg/kg, route oral; conditions: in vivo; method in brief: as §2
# [31] = AUC in dog at 2 mg/kg, po; assay type: ADME, organism-based, Canis lupus familiaris; parameters: dose 2 mg/kg, route oral; conditions: plasma; method in brief: as §4
# [32] = Volume of distribution at steady state in BALB/c mouse at 6 mg/kg, iv; assay type: ADME, organism-based; parameters: dose 6 mg/kg, route intravenous; conditions: in vivo, read-out: Vdss; method in brief: as §1
# [33] = Plasma clearance in BALB/c mouse at 6 mg/kg, iv; assay type: ADME, organism-based; parameters: dose 6 mg/kg, route intravenous; method in brief: as §1
# [34] = Cmax in dog at 2 mg/kg, po; assay type: ADME, organism-based, Canis lupus familiaris; parameters: dose 2 mg/kg, route oral; conditions: in vivo; method in brief: as §2
# [35] = AUC in cynomolgus monkey at 1 mg/kg, iv; assay type: ADME, organism-based, Macaca fascicularis; parameters: dose 1 mg/kg, route intravenous; conditions: plasma; method in brief: as §4
# [36] = Crystalline aqueous solubility at pH 7.9; assay type: physicochemical; conditions: aqueous solution
# [37] = Volume of distribution at steady state in cynomolgus monkey at 1 mg/kg, iv; assay type: ADME, organism-based, Macaca fascicularis; parameters: dose 1 mg/kg, route intravenous; conditions: in vivo, read-out: Vdss; method in brief: as §1
compound,measurement,setting,value
COC(=O)N(CC(=O)O)Cc1cccc(OCc2nc(-c3ccc(Cl)cc3)oc2C)c1,bioavailability,[1],91%
same,solubility thermodynamic,[2],280 µg/mL
same,bioavailability,[3],75%
same,bioavailability,[4],58%
same,half-life,[5],3.2 h
same,clearance,[6],4.3 mL/min/kg
same,bioavailability,[7],88%
same,Stability,Liver microsomes [8],Stable
same,half-life,[9],7.9 h
same,Vd,[10],0.7 L/kg
same,AUC,[11],88 µM·h
same,Tmax,[12],0.25 h
same,Cmax,[13],43 µM
same,Stability,[14],Stable
same,Stability,Liver microsomes [15],Stable
same,clearance,[16],9.5 mL/min/kg
same,half-life,[17],11.9 h
same,AUC,[18],8.5 µM·h
same,Tmax,[19],0.4 h
same,Tmax,[20],0.8 h
same,AUC(0-8h),[21],33.9 µM·h
same,clearance,[22],8.9 mL/min/kg
same,Vd,[23],1.8 L/kg
same,AUC,[24],3.9 µM·h
same,Cmax,[25],23.8 µM
same,half-life,[26],3 h
same,AUC(0-8h),[27],19.3 µM·h
same,Tmax,[28],0.9 h
same,AUC,[29],48 µM·h
same,Cmax,[30],1.9 µM
same,AUC,[31],4.5 µM·h
same,Vd,[32],1.3 L/kg
same,clearance,[33],10.8 mL/min/kg
same,Cmax,[34],1 µM
same,AUC,[35],5.8 µM·h
same,solubility thermodynamic,[36],> 4000 µg/mL
same,Vd,[37],3.5 L/kg

# Source: ChEMBL document CHEMBL1156340 (J Med Chem, 2010)
